Measured values collected from several papers.
Lines come from different studies, so protocols differ.
Medium: plasma

COc1ccc([C@@H]2CN(C(=O)[C@@H](O)CO)C[C@@]2(C)[C@@H](C)O)cc1OC1CN(c2ccc(C)cn2)C1 — AUC(0-t) (human; oral, 1.5 mg, single dose, healthy volunteers): 467 ng·h/mL
CC(C)(O)c1ccccc1-c1ccc2[nH]c(/C=C/c3ccc(C(F)(F)F)cc3)nc2c1 — AUC(0-t) (male human; oral, 1 mg, single dose, fasted): 83 ng·h/mL
COc1cc(N2CCC(N3CCN(C)CC3)CC2)ccc1Nc1ncnc(Nc2ccccc2S(=O)(=O)C(C)C)n1 — AUC(0-t) (human; oral, 125 mg, multiple doses, patients): 8320 ng·h/mL
Cc1nc(NC(=O)N2CCC[C@H]2C(N)=O)sc1-c1ccnc(C(C)(C)C(F)(F)F)c1 — AUC(0-t) (human; oral, 400 mg, patients): 40700 ng·h/mL
CC(C)n1cc(C#N)c2cc(-n3cc(C(=O)O)cn3)ccc21 — AUC(0-t) (human; oral, 100 mg, single dose, fasted, healthy volunteers): 19400 ng·h/mL
FC(F)(F)c1ccc(CNc2ccc(Cc3c[nH]c4ncc(Cl)cc34)cn2)cn1 — AUC(0-t) (human; oral, 600 mg, multiple doses, patients): 13300 ng·h/mL
CO[C@H]1CC[C@H](N2C(=O)CNc3ncc(-c4ccc(C(C)(C)O)nc4)nc32)CC1 — AUC(0-t) (human; oral, 45 mg, patients): 1500 ng·h/mL
CCNCCCNC/C=C\CNCCCNCC — AUC(0-t) (human; intravenous, 200 mg, patients, infusion): 1330 ng·h/mL
COCCOc1cnc2ccn([C@H](C)c3nnc4c(F)cc(-c5cnn(C)c5)cn34)c(=O)c2c1 — AUC(0-t) (human; oral, 50 mg, multiple doses, once daily, patients): 6940 ng·h/mL
C[C@@]1(c2cc(NC(=O)c3ccc(C#N)cn3)ccc2F)C=CSC(N)=N1 — AUC(0-t) (human; oral, 3 mg, single dose): 231 ng·h/mL
CO[C@@H]1[C@H](OC(=O)N2CC(CCN3CCOCC3)C2)CC[C@]2(CO2)[C@H]1[C@@]1(C)O[C@@H]1CC=C(C)C — AUC(0-t) (human; subcutaneous, 3.6 mg, single dose, healthy volunteers): 10.4 ng·h/mL
OC[C@H]1O[C@@H](c2ccc(Cl)c(Cc3ccc(O[C@H]4CCOC4)cc3)c2)[C@H](O)[C@@H](O)[C@@H]1O — AUC(0-t) (human; oral, 25 mg, single dose): 4.31 µM·h
